High-throughput results from PubChem BioAssay.
An excerpt weighted towards active compounds, which were near 7.2% of everything screened.
BAP1 block: inhibitors of human BAP1 deubiquitinase; Q92560; recombinant BAP1, Ub-AMC hydrolysis fluorescence kinetic; stronger effect = lower value; calls only at 20 µM; 0.48% of 72,000 active; AID 436;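 active = activity remaining at or below 50% of control, provided the compound also passes the data quality filters; inactive = the rest, including low values that fail the filters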
Target sequence (Q92560 whole entry, looked up): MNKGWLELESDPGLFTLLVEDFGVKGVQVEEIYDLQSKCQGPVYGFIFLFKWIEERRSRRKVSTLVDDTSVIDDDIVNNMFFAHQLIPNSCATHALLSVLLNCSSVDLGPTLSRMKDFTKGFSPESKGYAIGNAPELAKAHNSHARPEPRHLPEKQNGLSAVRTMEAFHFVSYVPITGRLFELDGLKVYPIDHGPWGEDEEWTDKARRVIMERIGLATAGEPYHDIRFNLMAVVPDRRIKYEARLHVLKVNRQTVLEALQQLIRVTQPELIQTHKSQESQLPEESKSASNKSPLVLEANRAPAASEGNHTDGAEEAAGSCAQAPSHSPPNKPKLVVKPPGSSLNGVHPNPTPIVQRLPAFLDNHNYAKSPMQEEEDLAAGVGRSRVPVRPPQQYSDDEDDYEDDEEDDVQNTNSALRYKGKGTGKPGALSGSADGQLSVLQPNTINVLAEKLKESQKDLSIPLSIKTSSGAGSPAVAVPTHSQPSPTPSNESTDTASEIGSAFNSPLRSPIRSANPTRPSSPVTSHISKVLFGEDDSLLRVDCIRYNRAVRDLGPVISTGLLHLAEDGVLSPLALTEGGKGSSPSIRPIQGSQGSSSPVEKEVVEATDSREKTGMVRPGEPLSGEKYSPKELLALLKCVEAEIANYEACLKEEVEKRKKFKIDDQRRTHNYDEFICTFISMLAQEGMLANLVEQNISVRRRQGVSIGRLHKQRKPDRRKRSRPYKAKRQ
hDAT+cocaine: changed human dopamine transporter uptake under cocaine IC80; B-score at 10 µM; 1.3% of 110,000 active; AID 449768; LLC-PK1 hDAT cells, [14C]-dopamine uptake with cocaine IC80; actives deviate in either direction;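 active = Z score or B-score, a plate-position-corrected score, falls beyond the plate's 99.7% confidence bounds, in either direction; inactive = both scores lie inside the 99.7% bounds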
M1 antagonist: antagonists of rat M1 muscarinic receptor; 3.4% of 64,000 active; P08482; CHO-M1 cells, Fluo-4 calcium, ACh EC80 antagonist mode; stronger effect = lower value; B-score at 10 µM;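 active = calcium fluorescence response, raw or row-and-column corrected B-score, differing from the plate sample mean either way at a set confidence level, mostly lower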
M1 ag: agonists of M1 muscarinic receptor | CHO-M1 cells, Fluo-4 calcium fluorescence, agonist mode; stronger effect = higher value | 3% of 64,000 active | B-score at 10 µM;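 active = fluorescence rise, raw or as B-score row- and column-corrected plate score, outside the 99.7% band of its plate's samples, either direction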
D1 mod: allosterically modulates the human D1 dopamine receptor | 5.9% of 58,000 active | HEK293 D1, CRE-luciferase, dopamine EC30 potentiation; actives deviate in either direction | B-score at 10 µM;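 active = luminescence count or its row- and column-corrected plate score outside the 99.7% band of the plate's sample wells, on either side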
HEK293 NFkB inh: lowers PMA/ionomycin-induced NF-kB signal in HEK293 cells; HEK-293 NF-kB luciferase reporter, luminescence; inhibition, % at 3 µM; 0.21% of 62,000 active; AID 465;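 active = inhibition above the mean of all tested compounds plus 3 SD, cut at about 40% in these data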
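System: NF-kB luciferase reporter HEK-293 cells | Replication: Single test | Control set: DMSO vs reference inhibitor | Evaluation: % inhibition | Schedule: 1 h pretreatment, 16 h stimulation, 37 °C | Probe or stimulus: PMA with ionomycin | Compound dosing: One dose, 3 µM | Detection: Luciferase luminescence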
Each line names hits and unclear results; the compound was inactive in the other large screens.

Cc1ccc(NC(=O)Cn2c(=O)n(Cc3ccco3)c(=N)c3c4c(sc32)COC(C)(C)C4)cc1	none (no result: D1 mod)
Cc1ccc(S(=O)(=O)Nc2ccc3c(c2)nc(CN2CCCC2)n3C)cc1	none (no result: BAP1 block, M1 antagonist, M1 ag, D1 mod, HEK293 NFkB inh)
O=C(CCn1cccc1)NCCc1ccc(Cl)cc1	none
COc1ccc(Br)cc1CN1CCCC(C(=O)N2CCCCC2)C1 (stereo not given)	none (no result: BAP1 block, M1 antagonist, M1 ag, D1 mod, HEK293 NFkB inh)
CC(C)(C)N1CC(COc2ccccc2)OC1=O (stereo not given)	hDAT+cocaine -8.9
c1ccc(-c2nc(CSc3n[nH]c(-c4cccs4)n3)cs2)cc1	hDAT+cocaine 4.1 (no result: BAP1 block, M1 antagonist, M1 ag, D1 mod, HEK293 NFkB inh)
C=CCSc1nnc(-c2cc3c(C(F)(F)F)nn(C)c3s2)n1C	hDAT+cocaine -8.8 (no result: BAP1 block, M1 antagonist, M1 ag, D1 mod, HEK293 NFkB inh)
COc1ccc(-n2nnnc2SCC(=O)c2cc3ccccc3o2)cc1	none
O=C1C2C3C=CC(C3)C2C(=O)N1/N=C/c1cn(Cc2ccccc2)c2ccccc12 (stereo not given)	none (no result: BAP1 block, M1 antagonist, M1 ag, D1 mod, HEK293 NFkB inh)
Cc1ccc2nc3sc(C(=O)N4CCOCC4)c(N)c3cc2c1	D1 mod -5.5
CCOC(=O)c1c(NC(=O)c2cccc(N3C(=O)CCC3=O)c2)sc2c1CCC2	none (no result: hDAT+cocaine, M1 antagonist, M1 ag, D1 mod, HEK293 NFkB inh)
Cc1ccc(NC(=O)CCCCCN2C(=O)c3ccccc3C2=O)c(C)c1	none (no result: hDAT+cocaine, M1 antagonist, M1 ag, D1 mod, HEK293 NFkB inh)
c1ccc(-c2nc3ccccc3o2)nc1	none (no result: hDAT+cocaine)
CCn1nnc(NC(=O)c2cc3ccccc3o2)n1	M1 antagonist 3.4
CC1CC(C)(C)Nc2ccc(OC(=O)c3ccco3)cc21 (stereo not given)	HEK293 NFkB inh 58
COC(=O)c1cc(-c2ccccc2)sc1N	none (no result: BAP1 block, M1 antagonist, M1 ag, D1 mod, HEK293 NFkB inh)
COc1cc([N+](=O)[O-])ccc1NC(=O)c1ccc(S(=O)(=O)N2CCCC2)cc1	none (no result: hDAT+cocaine, M1 antagonist, M1 ag, D1 mod, HEK293 NFkB inh)
COc1ccc(C[C@H]2CN3C(=NC[C@@H]3Cc3ccc(O)cc3)N2CCNC(=O)c2ccc(C)c(Br)c2)cc1	hDAT+cocaine -2.5 (no result: BAP1 block, M1 antagonist, M1 ag, D1 mod, HEK293 NFkB inh)
CC1CN(C(=O)Nc2ccc3snnc3c2)c2ccccc21 (stereo not given)	hDAT+cocaine 2.6
COc1ccc(C2=NO[C@@H]3C(=O)N(c4ccc(C)cc4C)C(=O)[C@H]23)cc1OC	none
Fc1ccc(C(c2nnnn2Cc2cccs2)N2CCN(c3ccccc3)CC2)cc1 (stereo not given)	hDAT+cocaine 2.2 (no result: BAP1 block, M1 antagonist, M1 ag, D1 mod, HEK293 NFkB inh)
COc1ccc(C(=O)N=c2nc3ccccn3s2)cc1	D1 mod -4.8
O=C1c2ccccc2N2C(=O)c3ccccc3[C@H]2N1c1ccccc1	hDAT+cocaine -2.7 (no result: BAP1 block, M1 antagonist, M1 ag, D1 mod, HEK293 NFkB inh)
CC1CCCCN1CCNC(=O)CN1C(=O)COc2ccccc21 (stereo not given)	D1 mod -3.5
O=C(NC1CC1)c1cc2c(s1)-c1ccccc1OC2	D1 mod -5.8
Cc1cc(=O)oc2cc(OCC(O)CN3CCN(c4ccc(F)cc4)CC3)ccc12 (stereo not given)	none (no result: BAP1 block, D1 mod)
O=C(Nc1cccc(-c2nc3ncccc3o2)c1)c1ccc(Br)o1	none (no result: hDAT+cocaine, M1 antagonist, M1 ag, D1 mod, HEK293 NFkB inh)
COc1ccccc1Nc1nc(N)nc(CN2CCN(c3ccccc3)CC2)n1	hDAT+cocaine 2.5 (no result: M1 antagonist, M1 ag)
Cc1ccc(NC(=O)c2ccc([N+](=O)[O-])cc2)c(Br)c1	none (no result: hDAT+cocaine, M1 antagonist, M1 ag, D1 mod, HEK293 NFkB inh)
O=C(NCCCc1ccccc1)C1CCN(c2nnc(-n3cccc3)s2)CC1	none (no result: D1 mod)
COC(=O)c1ccccc1NC(=O)c1ccc(COc2ccc(C)c(C)c2)o1	none (no result: BAP1 block, M1 antagonist, M1 ag, D1 mod, HEK293 NFkB inh)
CCN(CC)c1ccc(C2C3CCCCC3(O)CCN2CC(=O)N2CCCCC2)cc1 (stereo not given)	hDAT+cocaine -7.9
CCCCn1nnc(NC(=O)c2ccc(-c3ccccc3)cc2)n1	none (not shown: BAP1 block)
O=C(NCC(c1cccnc1)N1CCN(c2ccc(F)cc2)CC1)C1CCCCC1 (stereo not given)	none
O=C(Nc1ccccc1Cl)NC1(C(=O)N2CCCC2)CCCCC1	hDAT+cocaine -8.9 (no result: BAP1 block, M1 antagonist, M1 ag, D1 mod, HEK293 NFkB inh)
Cc1ccc(C)c(N2CCN(C(=O)CNS(=O)(=O)c3cccs3)CC2)c1	hDAT+cocaine 1.7 (no result: BAP1 block, M1 antagonist, M1 ag, D1 mod, HEK293 NFkB inh)
CCCC[n+]1c(C)sc2ccccc21	none (no result: hDAT+cocaine, M1 antagonist, M1 ag, D1 mod, HEK293 NFkB inh)
N#CC(c1nc2ccccc2nc1N1CCCCC1)S(=O)(=O)c1ccc(Cl)cc1 (stereo not given)	BAP1 block active, D1 mod -2.5 (no result: hDAT+cocaine)
CC1CC(C)CN(CCOc2ccc(Cl)cc2Cl)C1 (stereo not given)	hDAT+cocaine -8.3 (no result: BAP1 block, M1 antagonist, M1 ag, D1 mod, HEK293 NFkB inh)
CC1=C(C(=O)OCc2ccc3c(c2)OCO3)C(c2ccc(F)cc2)NC(=O)N1 (stereo not given)	HEK293 NFkB inh 45
CNc1ncc(C(=O)C(C)(C)C)s1	none (no result: BAP1 block, M1 antagonist, M1 ag, D1 mod, HEK293 NFkB inh)
CCCCNC(=O)C(C#N)c1nc2ccccc2nc1N1CCN(c2ccccc2F)CC1 (stereo not given)	M1 ag 36 (not shown: BAP1 block, HEK293 NFkB inh)
N#Cc1c(NC(=O)CSc2nnc(-c3ccco3)n2-c2ccccc2)sc2c1CCC2	none (no result: BAP1 block, M1 antagonist, M1 ag, D1 mod, HEK293 NFkB inh)
COc1ccc(C(C#N)Nc2ccccc2)cc1 (stereo not given)	hDAT+cocaine 4.6 (no result: BAP1 block, M1 antagonist, M1 ag, D1 mod, HEK293 NFkB inh)
Cc1ccc(NC(=O)c2onc(C)c2Cl)cc1	hDAT+cocaine -2.6 (no result: BAP1 block, M1 antagonist, M1 ag, D1 mod, HEK293 NFkB inh)
CCOC(=O)C1=C(CC)NC2=C(C(=O)CCC2)C1c1ccncc1 (stereo not given)	none (no result: hDAT+cocaine, M1 antagonist, M1 ag, D1 mod, HEK293 NFkB inh)
Cc1cc(NC(=O)c2cccnc2)ccc1-c1cc2ccccc2oc1=O	none (no result: hDAT+cocaine, M1 antagonist, M1 ag, D1 mod, HEK293 NFkB inh)
CC1CCCC(C)N1C(=O)c1cccc2c1-c1ccccc1/C2=N/O (stereo not given)	hDAT+cocaine 4 (no result: BAP1 block, M1 antagonist, M1 ag, D1 mod, HEK293 NFkB inh)
CCCCN(C)CCCNC(=O)c1cccc(N2CCCC2=O)c1	D1 mod -5.8
Nc1cc(=O)nc(SCC(=O)NCc2ccccc2)n1CCc1ccccc1	hDAT+cocaine -5.1 (no result: BAP1 block, M1 antagonist, M1 ag, D1 mod, HEK293 NFkB inh)
N#Cc1cc2c(nc1SCC(O)CS(=O)(=O)Cc1ccccc1)CCCC2 (stereo not given)	D1 mod -3.6
COc1ccc(N2CCN(C(=O)CCNS(=O)(=O)c3cccs3)CC2)cc1	hDAT+cocaine 11 (no result: BAP1 block, M1 antagonist, M1 ag, D1 mod, HEK293 NFkB inh)
Cc1ccc(C)c(OCC(O)CN2CCCCC2C)c1 (stereo not given)	D1 mod -6
